The values below come from ChEMBL document CHEMBL5260851, “Iodinated Choline Transport-Targeted Tracers” (J Med Chem, 2020).

A short description of data set [1]: Displacement of [3H]-choline from choline transporter in human PC-3 cells preincubated with [3H]-choline for 15 mins followed by compound addition and measured after 60 mins. It is filed as cell-based. In general terms: In a radioligand displacement assay an active substance lowers the binding of a labelled ligand.
Data set [2] can be described thus: Cytotoxicity against human MRC5 cells. It is filed as toxicity, cell-based.
A short description of data set [3]: Stability in human liver microsomes assessed as parent compound remaining at 2 uM after 60 mins in presence of NADPH generating system by RF-MS analysis. The format is ADME, Microsome. To be noted: read-out: Stability. The procedure, abridged: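 Compound at 2 μM with human liver microsomes (0.5 mg·mL⁻¹) and an NADPH-generating system (NADP⁺, isocitrate dehydrogenase, isocitric acid, MgSO4) in 0.1 M phosphate buffer at 37 °C. Samples taken at 0, 15, 30 and 60 min, quenched with ACN–methanol (2:1), freeze-dried, and analysed by RapidFire-MS against an internal standard.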
For orientation: Microsomes from liver hold many membrane-bound enzymes, among them those of drug oxidation.

Data set [4] in a line: Stability in human plasma assessed as parent compound remaining at 2 uM after 2 hrs by RF-MS analysis. The format is ADME, cell-free. To be noted: read-out: Stability. The procedure, abridged: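 Compound at 2 μM final (DMSO ≤0.1%) incubated in human plasma at 37 °C, sampled at 0, 15, 30, 60 and 120 min. Quenched with ACN–methanol (2:1) and measured by RapidFire-MS/MS (ESI+, MRM). The value is the percent of parent remaining.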

The nature of data set [5]: Cytotoxicity against human BJ cells. It is filed as toxicity, cell-based.
The test system of data set [6] is PC-3. In words: Biodistribution in human PC-3 cells xenografted mouse measured after 3 hrs by SPECT method. The format is ADME, organism-based. The conditions noted are these: in vivo. The procedure, abridged:
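Mice carried subcutaneous PC-3 xenografts. Static whole-body SPECT scans of 30 min under 2% isoflurane were run at 1, 3 and 24 h p.i., then a 20 min double CT.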
Background: A xenograft is tissue or cells of one species grown in another, often human tumour cells in immunodeficient mice.

Data set [7] in a line: Displacement of [3H]-choline from choline transporter in human U-87 MG cells preincubated with [3H]-choline for 15 mins followed by compound addition and measured after 60 mins. The format is cell-based. The essentials: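 PC-3 cells were grown in F12 Ham with 10% FBS, 0.25% bicarbonate and pen/strep; U-87 MG cells in DMEM with 10% FBS, 0.1 mM NEAA and 1.0 mM pyruvate; both at 37 °C, 5% CO2, used at 70–90% confluence. [3H]choline was added in Tris uptake buffer (pH 7.4), then compound in triplicate over 10 concentrations; readout was radioactivity per g of protein (BCA), with IC50 from a sigmoidal fit.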

Data set [8] concerns PC-3. Description: Biodistribution in human PC-3 cells xenografted mouse measured after 3 hrs by PET method. The format is ADME, organism-based. To be noted: in vivo. The procedure, abridged: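 Mice carried subcutaneous PC-3 xenografts (5 × 10⁶ cells, right flank), with tumors at 100–300 mm³. [18F]fluorocholine 5–7 MBq was given retro-orbitally.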

Structures are written as SMILES.

`C[N+](C)(CCO)CCCCOc1ccccc1I`: the IC50 in data set [1] is 11 µM; in data set [2], more than 50 µM; in data set [5], more than 50 µM. The remaining at 1 h, 2 µM in data set [3] came to 54%. Moreover, the remaining at 2 h, 2 µM in data set [4] was determined as 91%.
As to `C[N+](C)(CCO)CCCCCCOc1ccc(I)c([N+](=O)[O-])c1`, the values for the half-inhibitory concentration (IC50) in data set [1], in data set [2] and in data set [5] were 0.14 µM, more than 50 µM and more than 50 µM, respectively. For the same molecule, in data set [3], the remaining at 1 h, 2 µM came to 92%. Further, the remaining at 2 h, 2 µM in data set [4] was found to be 89%.
As to `C[N+](C)(CCO)CCCCCCOc1cccc([123I])c1.[Br-]`, the Drug uptake entry in the data set with PC-3 [6] is on record as “Not Active”.
In the case of `CC[N+](CC)(CCO)Cc1ccc(I)cc1`, the IC50 in data set [7] is 77 µM; in data set [1] it was 77 µM; in data set [2], more than 50 µM; in data set [5], more than 50 µM.
As for `OCC[N+]1(Cc2ccc(I)cc2)CCCC1` [listing 1 of 2 here], the IC50 in data set [7] came out at 23 µM; in data set [1], 16 µM.
As to `OCC[N+]1(Cc2cccc(I)c2)CCCC1`, the IC50 was 8.8 µM in data set [7], 28 µM in data set [1], more than 50 µM in data set [2] and more than 50 µM in data set [5]. The remaining at 1 h, 2 µM in data set [3] worked out at 90%. In addition, the remaining at 2 h, 2 µM in data set [4] was found to be 66%.
In the case of `OCC[N+]1(Cc2ccc(I)cc2)CCCC1` [listing 2 of 2 here], the IC50 in data set [7] is 3.3 µM; in data set [1], 11 µM; in data set [2] it was more than 50 µM; in data set [5], more than 50 µM. The remaining at 1 h, 2 µM in data set [3] came out at 74%. The remaining at 2 h, 2 µM in data set [4] came to 81%.
As for `OCC[N+]1(CCOc2ccccc2I)CCCC1`, the IC50 in data set [1] is 4.7 µM; in data set [2], more than 50 µM; in data set [5] it was more than 50 µM. Further, the remaining at 1 h, 2 µM in data set [3] turned out to be 78%. For the same molecule, the remaining at 2 h, 2 µM in data set [4] was 81%.
Consider `C[N+](C)(CCO)CCCCOc1ccc(-c2ccccc2)cc1I`, for which, in data set [1], the IC50 was determined as 1.3 µM. Moreover, in data set [3], the remaining at 1 h, 2 µM turned out to be 89%. Moreover, in data set [4], the remaining at 2 h, 2 µM was found to be 90%.
Consider `OCC[N+]1(CCCCOc2ccccc2I)CCCC1`, for which the IC50 was 5.1 µM in data set [1], more than 50 µM in data set [2] and more than 50 µM in data set [5]. Besides, the remaining at 1 h, 2 µM in data set [3] amounted to 70%. The remaining at 2 h, 2 µM in data set [4] is 91%.
With `OCC[N+]1(CCCCCCOc2cccc(I)c2)CCCC1`, the figures for the IC50 in data set [1], in data set [2] and in data set [5] were 0.91 µM, more than 50 µM and more than 50 µM, respectively. The remaining at 1 h, 2 µM in data set [3] amounted to 79%. Also, in data set [4], the remaining at 2 h, 2 µM is 91%.
On to `C[N+](C)(CCO)Cc1ccc(I)cc1`, for which the IC50 in data set [7] is 129 µM; in data set [1], 130 µM; in data set [2] it was more than 50 µM; in data set [5] it was more than 50 µM.
On to `CC[N+](CC)(CCO)Cc1ccccc1I`, for which the IC50 in data set [7] was 4.3 µM; in data set [1], 8.1 µM; in data set [2], more than 50 µM; in data set [5], more than 50 µM. The remaining at 1 h, 2 µM in data set [3] is 100%. Besides, the remaining at 2 h, 2 µM in data set [4] worked out at 85%.
Turning to `CS(=O)(=O)[O-].OCC[N+]1(Cc2cccc([123I])c2)CCCC1`, the Drug uptake entry in the data set with PC-3 [6] is listed as “Not Active”.
As to `CCCCCCCCCCOc1ccc(CCC[N+](C)(C)CCO)cc1I`, the IC50 in data set [7] is 1.7 µM; in data set [1], 2.1 µM. The remaining at 1 h, 2 µM in data set [3] is 82%. Also, the remaining at 2 h, 2 µM in data set [4] is 85%.
Consider `C[N+](C)(CCO)CCc1ccc(I)s1`, for which the figures for the IC50 in data set [1], in data set [2] and in data set [5] were 0.45 µM, more than 50 µM and more than 50 µM, respectively. Further, the remaining at 1 h, 2 µM in data set [3] was 86%. Also, the remaining at 2 h, 2 µM in data set [4] was 89%.
With `C[N+](C)(CCO)CCc1cccc(I)c1`, the IC50 in data set [7] was 0.78 µM; in data set [1], 1.2 µM; in data set [2], more than 50 µM; in data set [5], more than 50 µM. Further, the remaining at 1 h, 2 µM in data set [3] came to 100%. For the same molecule, in data set [4], the remaining at 2 h, 2 µM came to 80%.
In the case of `C[N+](C)(C[18F])CCO.[Cl-]`, the Drug uptake entry in the data set with PC-3 [8] is “Not Active”.
Take `CCCCCCOc1ccc(CCC[N+](C)(C)CCO)cc1I`: the IC50 in data set [7] worked out at 2.1 µM; in data set [1], 0.41 µM. Besides, the remaining at 1 h, 2 µM in data set [3] stood at 93%. Besides, the remaining at 2 h, 2 µM in data set [4] turned out to be 60%.
As for `OCC[N+]1(CCc2ccc(I)s2)CCCC1`, the IC50 was 10 µM in data set [1], more than 50 µM in data set [2] and more than 50 µM in data set [5]. Moreover, in data set [3], the remaining at 1 h, 2 µM was 86%. The remaining at 2 h, 2 µM in data set [4] is 86%.
Turning to `OCC[N+]1(CCc2ccc(I)cc2)CCCC1`, the IC50 was 29 µM in data set [7], 19 µM in data set [1], more than 50 µM in data set [2] and more than 50 µM in data set [5]. Moreover, the remaining at 1 h, 2 µM in data set [3] worked out at 96%. For the same molecule, in data set [4], the remaining at 2 h, 2 µM was determined as 98%.
Regarding `C[N+](C)(CCO)CCCCCCOc1cccnc1I`, the IC50 in data set [1] is 1.4 µM; in data set [2], more than 50 µM; in data set [5], more than 50 µM. In addition, the remaining at 1 h, 2 µM in data set [3] is 86%. Also, in data set [4], the remaining at 2 h, 2 µM is 86%.
On to `C[N+](C)(CCO)CCCC#CI`, for which the IC50 is 3 µM in data set [1], more than 50 µM in data set [2] and more than 50 µM in data set [5]. The remaining at 1 h, 2 µM in data set [3] is 95%. In addition, in data set [4], the remaining at 2 h, 2 µM amounted to 89%.
As to `C[N+](C)(CCO)CCCCCCOc1cccc(I)c1`, the IC50 in data set [1] was 0.044 µM; in data set [2] it was more than 50 µM; in data set [5] it was more than 50 µM. Also, the remaining at 1 h, 2 µM in data set [3] is 85%. The remaining at 2 h, 2 µM in data set [4] amounted to 83%.
On to `C[N+](C)(CCO)Cc1cccc(I)c1`, for which the IC50 is 25 µM in data set [7], 133 µM in data set [1], more than 50 µM in data set [2] and more than 50 µM in data set [5].

As usually defined, the IC50 is the concentration at which inhibition is half-maximal.
